Measurements taken from ChEMBL document CHEMBL1145581, “Design and synthesis of tetrahydroisoquinoline derivatives as potential multidrug resistance reversal agents in cancer” (Bioorg Med Chem Lett, 2008).
Active and inactive are the calls of the source. No cut-off for these calls is given here.

Experiments:
P-gp (ABCB1) [1] = target: T1, P-gp (ABCB1) (Homo sapiens, UniProt P08183); assay: Inhibition of Pgp-mediated multidrug resistance activity in human MCF7/ADM cells assessed as Rh123 accumulation at 10 umol/L after 30 mins; assay type: cell-based; details: probe Rh123
Summary of the method: (§1)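 MCF-7/ADM cells were maintained with ADM 1 µM and seeded at 4 × 10⁴/ml. They were preincubated 30 min in serum-free RPMI 1640, then given compound (1, 3, 10 µM final) for 30 min. Rh123 10 µM final was added for a further 60 min at 37 °C. After PBS washes and Triton X-100 lysis, intracellular fluorescence was read at ex 488/em 535 nm. Triplicate. Inhibitory ratio = (treated − control)/control × 100, background-corrected.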

Rattus norvegicus [2] = assay: Toxicity in Sprague-Dawley rat assessed as ventricular sustained tachycardia by measuring aconitine nitrate level at 2 mg.kg, iv by […]; assay type: organism-based, Cardiac ventricle; details: in vivo
Summary of the method: (§2)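 SD rats were anesthetized with urethane 1.2 g/kg ip, and compound in normal saline was given via the femoral vein. Two minutes later, aconitine nitrate was infused IV at constant rate by peristaltic pump. The aconitine dose at onset of premature beats, sustained tachycardia or fibrillation was determined by […]. n = 3.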

Rattus norvegicus [3] = assay: Toxicity in Sprague-Dawley rat assessed as ventricular fibrillation by measuring aconitine nitrate level at 2 mg.kg, iv by […]; assay type: organism-based, Cardiac ventricle; details: in vivo; summary of the method: as §2
[4] = target: T2, ATP-dependent translocase ABCB1 (Rattus norvegicus, UniProt P43245); assay: Inhibition of Pgp-mediated multidrug resistance activity in rat RBMEC cells assessed as Rh123 accumulation at 10 umol/L after 90 mins; assay type: cell-based; details: 1.5 h, 10 µM
Summary of the method: (§3)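 Primary rat brain microvascular endothelial cells were grown in DF with 20% FCS to a 90% confluent monolayer. They were preincubated 30 min in serum-free DF. Compound (1, 3, 10 µM final) and Rh123 5 µM final were then added for 90 min, with cells collected at different times. Washed cells were lysed with Triton X-100 and fluorescence read at 488/535 nm. Values were normalized to Coomassie protein. Duplicate, ≥3 experiments.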

[5] = Antitumor activity against human K562/A02 cells xenografted in nude mouse at 8 mg/kg; assay type: functional
Summary of the method: (§4)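 SCID nude mice received subcutaneous axillary inoculation of log-phase K562/A02 cells at 1 × 10⁷/ml. The cells were maintained in RPMI 1640 with 10% FCS and ADM 1 µg/ml final. When tumors reached a mean diameter of 0.4–0.6 cm, mice were randomized into groups of ten. Drug was given IV three times weekly, alongside adriamycin; vehicle controls were included. Endpoint was tumor weight. Inhibition ratio was calculated relative to the ADM-alone group.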

K562 = assay: Effect on membrane lipid fluidity in human K562 cells; assay type: functional, cell-based
Summary of the method: (§5)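 K562 and K562/A02 cells were grown in RPMI 1640 with 10% FCS and seeded at 1 × 10⁵/ml. They were exposed to 1, 3 or 10 µM compound (final) for 24 h, then washed and labelled with 2 µM DPH for 30 min. After washing, cells were held 10 min at 25 °C. Fluorescence polarization P was read at ex 357.6/em 428.7 nm, with P inversely related to membrane fluidity. Duplicate, ≥3 experiments.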

P-gp (ABCB1) [6] = target: T1, P-gp (ABCB1); assay: Inhibition of Pgp-mediated multidrug resistance activity in human MCF7/ADM cells assessed as Rh123 accumulation at 3 umol/L after 30 mins; assay type: cell-based; details: probe Rh123; summary of the method: as §1
Aorta = assay: Toxicity in Sprague-Dawley rat aorta assessed as vascular contractile activity; assay type: tissue-based; details: in vitro
Summary of the method: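 Aortic rings came from SD rats (250–350 g) and were kept at 37 °C under 95% O₂/5% CO₂. Isometric tension was recorded. After 60 min equilibration, rings were contracted with 20 or 80 mM KCl. Drug was then added in increasing concentrations until maximal relaxation. Relaxation was expressed as % of the KCl contraction.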

P-gp (ABCB1) [7] = target: T1, P-gp (ABCB1); assay: Inhibition of Pgp-mediated multidrug resistance activity in human MCF7/ADM cells assessed as Rh123 accumulation at 1 umol/L after 30 mins; assay type: cell-based; details: probe Rh123; summary of the method: as §1
K562/A02 = assay: Decrease in membrane lipid fluidity in human K562/A02 cells at 10 umol/L; assay type: functional, cell-based; summary of the method: as §5
[8] = target: T2, ATP-dependent translocase ABCB1; assay: Inhibition of Pgp-mediated multidrug resistance activity in rat RBMEC cells assessed as Rh123 accumulation at 1 umol/L after 90 mins; assay type: cell-based; details: 1.5 h, 1 µM; summary of the method: as §3
[9] = Antitumor activity against human K562/A02 cells xenografted in nude mouse at 2 mg/kg; assay type: functional; summary of the method: as §4
[10] = target: T2, ATP-dependent translocase ABCB1; assay: Inhibition of Pgp-mediated multidrug resistance activity in rat RBMEC cells assessed as Rh123 accumulation at 3 umol/L after 90 mins; assay type: cell-based; details: 1.5 h, 3 µM; summary of the method: as §3
Rattus norvegicus [11] = assay: Toxicity in Sprague-Dawley rat assessed as ventricular permeature beat by measuring aconitine nitrate level at 2 mg.kg, iv by […]; assay type: organism-based, Cardiac ventricle; details: in vivo
[12] = Antitumor activity against human K562/A02 cells xenografted in nude mouse assessed as tumor weight at 2 mg/kg; assay type: functional; summary of the method: as §4

T1 sequence (P08183 whole entry): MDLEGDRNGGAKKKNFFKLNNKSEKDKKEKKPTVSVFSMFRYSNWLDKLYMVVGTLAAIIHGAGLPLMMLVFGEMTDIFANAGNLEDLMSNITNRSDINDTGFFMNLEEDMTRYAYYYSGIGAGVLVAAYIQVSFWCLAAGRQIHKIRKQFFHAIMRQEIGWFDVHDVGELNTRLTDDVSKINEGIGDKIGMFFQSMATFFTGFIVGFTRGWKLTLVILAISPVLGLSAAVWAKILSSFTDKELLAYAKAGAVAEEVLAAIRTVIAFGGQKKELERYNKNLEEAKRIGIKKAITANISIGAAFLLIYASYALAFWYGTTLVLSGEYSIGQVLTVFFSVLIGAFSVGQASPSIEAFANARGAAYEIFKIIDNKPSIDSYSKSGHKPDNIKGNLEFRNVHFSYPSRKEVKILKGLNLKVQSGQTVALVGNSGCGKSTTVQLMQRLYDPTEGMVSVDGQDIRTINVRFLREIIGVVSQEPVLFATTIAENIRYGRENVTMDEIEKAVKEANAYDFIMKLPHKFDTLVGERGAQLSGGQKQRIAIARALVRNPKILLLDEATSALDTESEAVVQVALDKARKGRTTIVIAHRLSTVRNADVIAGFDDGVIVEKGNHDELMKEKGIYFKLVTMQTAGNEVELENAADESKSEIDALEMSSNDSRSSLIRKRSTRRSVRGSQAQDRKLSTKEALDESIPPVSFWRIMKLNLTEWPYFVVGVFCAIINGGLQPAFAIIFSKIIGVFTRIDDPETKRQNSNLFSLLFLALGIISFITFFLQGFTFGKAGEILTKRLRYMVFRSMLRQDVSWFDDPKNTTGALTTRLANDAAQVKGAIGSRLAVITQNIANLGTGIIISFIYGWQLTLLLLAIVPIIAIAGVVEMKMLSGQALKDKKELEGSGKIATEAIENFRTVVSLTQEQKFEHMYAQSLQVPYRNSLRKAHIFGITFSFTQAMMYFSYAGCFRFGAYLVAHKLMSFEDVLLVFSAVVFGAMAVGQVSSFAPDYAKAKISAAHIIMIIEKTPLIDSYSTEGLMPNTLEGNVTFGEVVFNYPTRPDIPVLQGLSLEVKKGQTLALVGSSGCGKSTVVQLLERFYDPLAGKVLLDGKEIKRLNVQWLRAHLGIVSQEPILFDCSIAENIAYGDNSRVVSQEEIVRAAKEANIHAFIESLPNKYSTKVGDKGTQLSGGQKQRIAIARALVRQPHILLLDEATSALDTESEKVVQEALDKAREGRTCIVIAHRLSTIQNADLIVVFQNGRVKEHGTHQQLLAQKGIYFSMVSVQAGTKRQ
T2 sequence (P43245 whole entry): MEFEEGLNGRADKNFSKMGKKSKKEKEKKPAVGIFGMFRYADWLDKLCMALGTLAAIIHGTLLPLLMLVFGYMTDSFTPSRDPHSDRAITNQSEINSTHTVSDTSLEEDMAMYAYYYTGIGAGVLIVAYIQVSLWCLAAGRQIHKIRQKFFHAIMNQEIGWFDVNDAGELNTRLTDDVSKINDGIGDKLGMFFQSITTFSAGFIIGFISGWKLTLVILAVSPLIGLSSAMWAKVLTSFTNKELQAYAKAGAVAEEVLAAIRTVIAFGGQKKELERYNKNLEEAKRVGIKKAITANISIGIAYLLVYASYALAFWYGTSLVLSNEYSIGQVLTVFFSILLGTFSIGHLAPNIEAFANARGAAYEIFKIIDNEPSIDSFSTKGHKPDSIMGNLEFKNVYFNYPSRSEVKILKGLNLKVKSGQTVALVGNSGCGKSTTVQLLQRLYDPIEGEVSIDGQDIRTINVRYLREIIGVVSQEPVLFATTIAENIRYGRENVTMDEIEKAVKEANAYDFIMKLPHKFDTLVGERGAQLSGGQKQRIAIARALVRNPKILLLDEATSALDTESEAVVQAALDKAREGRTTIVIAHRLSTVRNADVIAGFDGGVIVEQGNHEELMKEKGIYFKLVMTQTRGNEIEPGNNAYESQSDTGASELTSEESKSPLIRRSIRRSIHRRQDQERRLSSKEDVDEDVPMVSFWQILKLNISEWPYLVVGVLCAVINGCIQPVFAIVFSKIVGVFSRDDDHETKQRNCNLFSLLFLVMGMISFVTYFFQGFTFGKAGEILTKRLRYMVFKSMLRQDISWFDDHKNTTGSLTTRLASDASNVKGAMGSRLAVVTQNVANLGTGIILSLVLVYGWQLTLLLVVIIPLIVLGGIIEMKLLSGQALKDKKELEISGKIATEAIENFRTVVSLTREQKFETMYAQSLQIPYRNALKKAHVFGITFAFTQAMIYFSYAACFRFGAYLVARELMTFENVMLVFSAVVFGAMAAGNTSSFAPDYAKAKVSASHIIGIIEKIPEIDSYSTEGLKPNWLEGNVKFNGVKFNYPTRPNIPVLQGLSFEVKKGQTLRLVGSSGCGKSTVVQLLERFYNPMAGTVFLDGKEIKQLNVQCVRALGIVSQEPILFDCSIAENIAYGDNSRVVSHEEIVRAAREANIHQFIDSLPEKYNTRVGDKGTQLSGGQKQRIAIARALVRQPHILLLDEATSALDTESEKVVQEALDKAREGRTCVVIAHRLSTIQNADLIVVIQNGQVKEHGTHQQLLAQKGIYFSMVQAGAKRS

| Structure (SMILES) | inhibition at 0.5 h, 10 µM (P-gp (ABCB1) [1]) [%] | Activity (Rattus norvegicus [2]) [µg/kg] | Activity (Rattus norvegicus [3]) [µg/kg] | Activity [4] | inhibition in vivo at 8 mg/kg [5] [%] | Activity (K562) | inhibition at 0.5 h, 3 µM (P-gp (ABCB1) [6]) [%] | Activity (Aorta) | inhibition at 0.5 h, 1 µM (P-gp (ABCB1) [7]) [%] | Activity (K562/A02) | Activity [8] | inhibition in vivo at 2 mg/kg [9] [%] | Activity [10] | Activity (Rattus norvegicus [11]) [µg/kg] | Activity [12] [g] |
| --- | --- | --- | --- | --- | --- | --- | --- | --- | --- | --- | --- | --- | --- | --- | --- |
| COc1ccc(CCN(C)CCCC(C#N)(c2ccc(OC)c(OC)c2)C(C)C)cc1OC (stereo unspecified) [VERAPAMIL] | 98.7 | 44 | 55 | Active | -66.4 | inactive | – | – | – | – | – | – | – | – | – |
| CCCCCCCCN/C(=N/C#N)N1CCc2cc(OC)c(OC)cc2C1Cc1ccc(OC)c(OC)c1 (stereo unspecified) | 69.3 | 26.7 | 31.5 | Active | -59.5 | inactive | 60.5 | Not Active | 35.2 | Active | Active | -62.2 | Active | 22.4 | – |
| COc1cccc2c1C(=O)c1c(O)c3c(c(O)c1C2=O)C[C@@](O)(C(=O)CO)C[C@@H]3O[C@H]1C[C@H](N)[C@H](O)[C@H](C)O1 [DOXORUBICIN] | – | – | – | – | – | – | – | – | – | – | – | – | – | – | 2.17 |
